Experimental data gathered from unrelated publications.
Each line is one published result; the experiments were not run side by side.
Medium: Caco-2

N#C[C@@]1(c2ccc3c(N)ncnn23)O[C@H](CO)[C@@H](O)[C@H]1O
Papp B→A (10 µM, 2 h): 25.4 ×10⁻⁶ cm/s

COc1cc(NC(=O)Cn2cc(Cl)c3cc(F)c(-c4cnn(C)c4)cc32)cc(OC)c1OC
Papp B→A: 1.51 ×10⁻⁶ cm/s

C[C@H]1O[C@@H](O[C@H]2[C@@H](O)C[C@H](O[C@H]3[C@@H](O)C[C@H](O[C@H]4CC[C@@]5(C)[C@H](CC[C@@H]6[C@@H]5C[C@@H](O)[C@]5(C)[C@@H](C7=CC(=O)OC7)CC[C@]65O)C4)O[C@@H]3C)O[C@@H]2C)C[C@H](O)[C@@H]1O
Papp B→A (10 µM, 2 h): 13.6 ×10⁻⁶ cm/s

O=C(CCc1ccc(O)cc1)c1c(O)cc(O)cc1O
Papp B→A (100 µg/mL, 2 h): 12.2 ×10⁻⁶ cm/s

Cc1ccc(N(c2ccc(NC(=O)CN(C)c3ccccc3N3CCCC3=O)cc2)C(C)C)cc1
Papp B→A: 2.52 ×10⁻⁶ cm/s

C[C@H]1O[C@@H](O[C@H]2[C@@H](O)C[C@H](O[C@H]3[C@@H](O)C[C@H](O[C@H]4CC[C@@]5(C)[C@H](CC[C@@H]6[C@@H]5C[C@@H](O)[C@]5(C)[C@@H](C7=CC(=O)OC7)CC[C@]65O)C4)O[C@@H]3C)O[C@@H]2C)C[C@H](O)[C@@H]1O
Papp B→A (5 µM, 2 h): 17.9 ×10⁻⁶ cm/s

C[C@@H]1O[C@@H](OC[C@H]2O[C@@H](Oc3c(-c4ccc(OCCO)c(OCCO)c4)oc4cc(OCCO)cc(O)c4c3=O)[C@H](O)[C@@H](O)[C@@H]2O)[C@H](O)[C@H](O)[C@H]1O
Papp B→A (100 µg/mL, 2 h): 2.67 ×10⁻⁶ cm/s

N#Cc1ccc(C[C@H](Nc2nnc(-c3ccc(F)cc3)o2)C(=O)N2CCc3ccccc32)cc1
Papp B→A (100 µM, 2 h): 237 ×10⁻⁶ cm/s

Cc1cc(C)c(CNC(=O)c2cc(Cl)c3c(c2C)O[C@@](C)([C@H]2CC[C@H](N(C)C)CC2)O3)c(=O)[nH]1
Papp B→A (30 µM): 19 ×10⁻⁶ cm/s

N#Cc1ccc(C[C@H](Nc2c(Nc3ccc(Br)cc3)c(=O)c2=O)C(=O)N2CCc3ccccc32)cc1
Papp B→A (100 µM, 2 h): 249 ×10⁻⁶ cm/s

O=c1c(-c2ccc(O)cc2)coc2cc(O)ccc12
Papp B→A (100 µg/mL, 2 h): 4.98 ×10⁻⁶ cm/s

N#Cc1ccc(C[C@H](NC(=O)Nc2ccc(F)cc2)C(=O)N2CCc3ccccc32)cc1
Papp B→A (100 µM, 2 h): 218 ×10⁻⁶ cm/s

O=c1cc(-c2ccccc2)oc2cc(O)c(O)c(O)c12
Papp B→A (100 µg/mL, 2 h): 2.76 ×10⁻⁶ cm/s
